Sampled rows, rich in hits. Any-hit rate of the full collection: about 1.5%.
HDAC3 inhib = inhibitors of human histone deacetylase 3. AID 2718. O15379. inhibition, % at 8.3 µM. recombinant HDAC3, fluorogenic peptide/trypsin coupled, fluorescence. 0.15% of 320,000 active; in the data active = inhibition above about 26%, passing the limit was not always enough
T cell modulator = T cell immune modulators affecting CD8 T cell-vesicle binding; 2C CD8+ T cell-vesicle binding, flow cytometry; hits give low values; response (vesicle binding), % at 7 µM; 0.068% of 330,000 active; AID 2052;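 active = response, share of CD8 T cells binding vesicles, and their 90th percentile fluorescence all below set limits, cut at about 80% in these data, passing the limit was not always enough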;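 also: values below 100% mean blocked vesicle binding to the CD8+ T cells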
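Read-out – percent CD8+ FL2 mean versus row control · System – murine 2C transgenic CD8+ T lymphocytes · Times – 1.5 h cell–vesicle binding at 37 °C, then 20 min icy labelling · Control set – naked vesicles low, QL9 vesicles with vehicle high · Detection – cytometric PE anti-B7-1 and Alexa647 anti-CD8 signals after 1% paraformaldehyde fixation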
Pemphigus Ab inh = human desmoglein-3 autoantibody binding inhibition | AID 588358 | DSG3-coupled beads, scFv-anti-DSG3-GFP binding, flow cytometry; hits give low values | P32926 | 0.48% of 310,000 active | binding (percent of control), % at 10 µM;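 active = binding more than 3 SD below its plate's average and above zero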;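 also: hits lower antibody fragment binding to DSG3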
Arr AP2 block = blocks beta-arrestin peptide binding to AP2 adaptin | FITC-arrestin peptide / GST-AP2 beads, flow cytometry; AP2 beta2 appendage carries R879A mutation | inhibition, % at 10 µM | 0.31% of 340,000 active;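 active = inhibition above a set limit, near 3 SD of compounds lacking own fluorescence, cut at about 54% in these data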;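 also: plate controls were DMSO wells for no effect and 5 µM unlabelled arrestin peptide for full effect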
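System: GST-tagged AP2 beta2-adaptin appendage (R879A) on 4 µm glutathione beads / Reagent: FITC-arrestin peptide, 50 nM / Detection: HyperCyt-sampled flow cytometry, FL1 channel, ex 488/em 535 nm / Timing: 12 min plus 1 h, RT / Buffer or medium: PBS plus Tween 20 (0.05%) and BSA (0.1%)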
LANA-H2A inh = blocks KSHV LANA binding to histone H2A/H2B; 0.6% of 320,000 active; inhibition, % (concentration not given with the values); Q9QR71; cell-free LANA-H2A/H2B peptide, fluorescence polarization; AID 2629; in the data active = inhibition mostly above about 10%, no sharp cut-off; inactive = mostly below about 6.7%
Arr-AP2 CP1 = human beta-arrestin and AP2 interaction inhibition, cherry pick. shares compounds with Arr AP2 block. GST-AP2 beads, FITC arrestin peptide binding, flow cytometry; GST-fused beta2-adaptin appendage, R879A mutant. inhibition, % at 10 µM. 2% of 1,300 active. AID 504908;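 active = inhibition above a set limit, roughly 3 SD of non-fluorescent compound noise, cut at about 38% in these data; inactive = inhibition at or below that limit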;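 also: loss of bead fluorescence from 50 nM FITC arrestin peptide bound to appendage; 0% = negative control wells and 100% = excess unlabelled arrestin peptide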
GST-FITC bead = GST-GSH bead binding interference, counter-screen; shares compounds with Arr AP2 block; GST-fluorescein binding to GSH beads, fluorescence; inhibition, % at 10 µM; 2% of 1,300 active; AID 588338;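 active = inhibition above 50%, about 3 SD of the inhibition seen with non-fluorescent compounds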;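 also: fluorescein maleimide labelled GST captured on 4 micron glutathione beads; higher means more loss of bead fluorescence from quenching or blocked binding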
* marks the source's active call; other numbers are inactive results; i = inactive; / = not tested or not shown.

SMILES	HDAC3 inhib	T cell modulator	Pemphigus Ab inh	Arr AP2 block	LANA-H2A inh	Arr-AP2 CP1	GST-FITC bead
CCOC(=O)C1(CCOc2ccccc2)CCN(Cc2ccc(C)s2)CC1	1	316	99	57*	-11	10	-4
N#CCCCCC#N	/	i	98	-8	/	/	/
COC(=O)C1=C(c2cccc(C#N)c2)C[C@@H]2CC[C@H]1N2C(=O)N1CCc2cc(OC)c(OC)cc2C1	-4	120	103	5	0	/	/
O=C1N[C@H](Cc2ccccc2)C(=O)N2[C@@H]3[C@H](C[C@@H]12)c1ccccc1N3OOSc1ccccc1	4	631	96	19	5	/	/
COc1ccccc1-n1c(CNCC2CCCO2)nc2ccccc2c1=O (configuration not stated)	0	664	109	60*	-5	-1	-7
O=C(c1ccccc1)C(Cc1ccccc1)N1CCOCC1 (configuration not stated)	/	/	/	5	/	/	/
